Assay results taken from ChEMBL document CHEMBL4665761, “Optimizing the Benefit/Risk of Acetyl-CoA Carboxylase Inhibitors through Liver Targeting” (J Med Chem, 2020).
≈ marks a conversion by molar mass, not a printed value. Calls of active or inactive are those of the source. The rule behind the calls is not given here.

Experiments:
[1] = Ratio of drug uptake in Wistar-Hannover rat unbound liver to plasma concentration at 10 mg/kg, po hydrochloride salt form of compound after 6 hrs by LC/MS-MS analysis; type: ADME, organism-based; conditions: liver and plasma
Method in brief: (§1)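 Male Wistar-Hannover rats (n = 2 or 3) dosed orally as a suspension in 0.5% methyl cellulose with 0.1% Tween 80. Plasma and liver sampled 6 h post-dose. Kp is total liver/plasma; Kpu,u uses unbound fractions from equilibrium dialysis of plasma and liver.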

[2] = Ratio of drug uptake in Wistar-Hannover rat liver to plasma at 10 mg/kg, po hydrochloride salt form of compound after 6 hrs by LC/MS-MS analysis; type: ADME, organism-based; conditions: liver and plasma; method in brief: as §1
[3] = Drug uptake in Wistar-Hannover rat assessed as plasma concentration at 10 mg/kg, po hydrochloride salt form of compound after 6 hrs by LC/MS-MS analysis; type: ADME, organism-based
Method in brief: (§2)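 Male Wistar-Hannover rats, n = 2 or 3, given an oral suspension in 0.5% methyl cellulose with 0.1% Tween 80; one compound was dosed as the HCl salt. Total plasma and liver concentrations were measured 6 h post-dose. Kp = liver/plasma total concentration. Kpu,u uses fu values from equilibrium dialysis.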

[4] = Drug uptake in Wistar-Hannover rat liver at 10 mg/kg, po using hydrochloride salt form of compound after 6 hrs by LC/MS-MS analysis; type: ADME, organism-based; conditions: read-out: Drug uptake; method in brief: as §2
Acetyl-CoA carboxylase 1 = Acetyl-CoA carboxylase 1 (Homo sapiens, UniProt Q13085); assay: Inhibition of recombinant human ACC1 using acetyl coA as substrate incubated for 1 hr by transcreener fluorescence polarization assay
Method in brief: (§3)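 Recombinant human enzyme, Transcreener assay run per an earlier protocol. IC50 is the geometric mean of at least three replicates, also given as pIC50 ± SD.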

Acetyl-CoA carboxylase 2 = Acetyl-CoA carboxylase 2 (Homo sapiens, UniProt O00763); assay: Inhibition of recombinant human ACC2 using acetyl coA as substrate incubated for 1 hr by transcreener fluorescence polarization assay; method in brief: as §3
[5] = Apparent permeability in MCDKII-LE cells at 2 uM incubated for 30 mins; type: ADME, cell-based, Canis lupus familiaris, MDCKII-LE; conditions: dog, MDCK
Method in brief: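 MDCK-LE (low-efflux) cell monolayers with a 30 min pre-incubation. Read-out is apparent passive permeability (Papp, 10^-6 cm/s).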

Rattus norvegicus [6] = species: Rattus norvegicus; assay: Fraction unbound in rat plasma by equilibrium dialysis method
[7] = Metabolic intrinsic clearance in human hepatocytes assessed per million cells incubated for 2 hrs; type: ADME, cell-based, Hepatocyte; conditions: read-out: CLH
Method in brief: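 Cryopreserved human hepatocytes incubated for 2 h. In vitro half-lives scaled to intrinsic clearance, expressed per 10^6 cells.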

[8] = Apparent volume of distribution at steady state in Wistar-Hannover rat plasma at 1 mg/kg, iv and measured up to 24 hrs by LC/MS-MS analysis; type: ADME, organism-based; conditions: read-out: Vdss(app)
Method in brief: (§4)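 Male Wistar-Hannover rats (240–350 g) with jugular vein cannulas, dosed 1 mg/kg IV (2 mL/kg) or PO. IV vehicle was 10% DMSO/90% of 20% sulfobutylether-β-cyclodextrin in water, or 10% DMSO/30% PEG400/60% water. Plasma was analysed by LC-MS/MS. Parameters come from plasma concentration–time data, n = 2: Cmax observed directly, AUC0-24 by the linear trapezoidal rule, CL = IV dose/AUC, Vss = dose/(AUC × elimination rate constant).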

[9] = Octanol-water partition coefficient, logD of compound at pH 7.4 at 0.5 to 2 mg incubated for 1 hr by HPLC based shake-flask method; type: physicochemical; conditions: dose 0.5-2 mg
Method in brief: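 Shake-flask octanol/water partition at pH 7.4.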

[10] = Thermodynamic solubility of the compound at pH 7.4 after 24 hrs; type: physicochemical; conditions: buffer, read-out: Therm_solubility
OATP1B3 = target: T1, OATP1B3 (Homo sapiens, UniProt Q9NPD5); assay: Substrate activity at human OATP1B3 stably expressed in HEK293 cells assessed as ratio of total to passive cellular uptake at 1 to 3 uM incubated for 0.5 to 4 mins by LC/MS-MS analysis; type: ADME, cell-based; conditions: HEK293 cells stably expressing human OATP1B3, dose 1-3 µM, time 0.5-4 min
T1 sequence (Q9NPD5 whole entry): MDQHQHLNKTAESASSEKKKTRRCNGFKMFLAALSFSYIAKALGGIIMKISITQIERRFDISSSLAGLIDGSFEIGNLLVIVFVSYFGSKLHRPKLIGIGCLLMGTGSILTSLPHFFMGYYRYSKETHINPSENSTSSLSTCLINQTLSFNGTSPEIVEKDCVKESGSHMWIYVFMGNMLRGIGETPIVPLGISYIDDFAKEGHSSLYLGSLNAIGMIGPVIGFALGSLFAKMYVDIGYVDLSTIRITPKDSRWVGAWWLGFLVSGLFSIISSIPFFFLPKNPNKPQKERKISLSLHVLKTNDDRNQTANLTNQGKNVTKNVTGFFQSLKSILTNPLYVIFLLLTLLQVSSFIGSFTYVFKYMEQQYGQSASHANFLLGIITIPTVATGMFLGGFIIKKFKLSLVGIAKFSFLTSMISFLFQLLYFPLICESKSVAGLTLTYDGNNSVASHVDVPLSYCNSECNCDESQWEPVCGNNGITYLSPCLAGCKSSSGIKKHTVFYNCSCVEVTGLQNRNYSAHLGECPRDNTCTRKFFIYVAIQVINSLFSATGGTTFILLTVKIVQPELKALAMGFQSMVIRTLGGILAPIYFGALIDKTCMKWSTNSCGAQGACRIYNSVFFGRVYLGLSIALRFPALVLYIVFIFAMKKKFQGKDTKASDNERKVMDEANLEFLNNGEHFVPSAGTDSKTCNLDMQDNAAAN
Method in brief: (§5)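 Stably transfected HEK293 cells and wild-type parental cells, cultured to confluency in DMEM with 10% heat-inactivated FBS and 5 µg/mL blasticidin. Uptake at 1–3 µM in HBSS/20 mM HEPES pH 7.4, 37 °C, 0.5–4.0 min. Cells washed in ice-cold buffer, lysed in MeOH, quantified by LC-MS/MS and normalized to protein. Ratio is transfected/parental uptake; >2 denotes substrate.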

[11] = Thermodynamic solubility of the compound at pH 1.2 after 24 hrs; type: physicochemical; conditions: buffer, read-out: Therm_solubility
[12] = Half life in Wistar-Hannover rat plasma at 1 mg/kg, iv and measured up to 24 hrs by LC/MS-MS analysis; type: ADME, organism-based; method in brief: as §4
[13] = Clearance in Wistar-Hannover rat plasma at 1 mg/kg, iv and measured up to 24 hrs by LC/MS-MS analysis; type: ADME, organism-based; method in brief: as §4
OATP1B1 = target: T2, OATP1B1 (Homo sapiens, UniProt Q9Y6L6); assay: Substrate activity at human OATP1B1 stably expressed in HEK293 cells assessed as ratio of total to passive cellular uptake at 1 to 3 uM incubated for 0.5 to 4 mins by LC/MS-MS analysis; type: ADME, cell-based; conditions: HEK293 cells stably expressing human OATP1B1, dose 1-3 µM, time 0.5-4 min; method in brief: as §5
T2 sequence (Q9Y6L6 whole entry): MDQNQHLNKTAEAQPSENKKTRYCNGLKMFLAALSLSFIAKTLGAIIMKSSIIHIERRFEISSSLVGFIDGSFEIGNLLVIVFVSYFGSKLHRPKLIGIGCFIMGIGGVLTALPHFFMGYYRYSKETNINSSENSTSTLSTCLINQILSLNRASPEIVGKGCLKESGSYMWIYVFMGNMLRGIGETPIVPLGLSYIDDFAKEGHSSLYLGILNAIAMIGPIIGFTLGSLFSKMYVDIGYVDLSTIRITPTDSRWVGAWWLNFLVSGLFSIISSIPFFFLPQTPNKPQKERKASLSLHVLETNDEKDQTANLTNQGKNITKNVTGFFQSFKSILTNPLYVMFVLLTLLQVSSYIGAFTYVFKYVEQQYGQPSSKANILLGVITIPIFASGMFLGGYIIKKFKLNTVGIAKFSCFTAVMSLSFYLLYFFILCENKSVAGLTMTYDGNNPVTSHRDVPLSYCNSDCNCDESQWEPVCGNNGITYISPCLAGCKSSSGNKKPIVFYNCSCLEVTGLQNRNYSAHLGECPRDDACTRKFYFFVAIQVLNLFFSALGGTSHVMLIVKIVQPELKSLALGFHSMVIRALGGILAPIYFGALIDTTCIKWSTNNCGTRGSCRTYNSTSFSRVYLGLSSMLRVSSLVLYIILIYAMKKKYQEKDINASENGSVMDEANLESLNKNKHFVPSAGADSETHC

[14] = Cmax in Wistar-Hannover rat plasma at 4 mg/kg, po and measured up to 24 hrs by LC/MS-MS analysis; type: ADME, organism-based; parameters: route oral, dose 4 mg/kg, time <=24
[15] = Thermodynamic solubility of the compound at pH 6.5 after 24 hrs; type: physicochemical; conditions: buffer, read-out: Therm_solubility
[16] = AUC (0 to 24 hrs) in Wistar-Hannover rat plasma at 1 mg/kg, iv and measured up to 24 hrs by LC/MS-MS analysis; type: ADME, organism-based; parameters: route intravenous, dose 1 mg/kg, time <=24
Method in brief: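 Male Wistar-Hannover rats (240–350 g) with jugular vein cannulas were given 1 mg/kg IV at 2 mL/kg. Vehicle, depending on compound, was 10% DMSO/90% of 20% sulfobutylether-β-cyclodextrin in water or 10% DMSO/30% PEG400/60% water. AUC0–24 came from plasma concentration–time data by the linear trapezoidal rule, averaged for n = 2. Lower detection limit was 1 ng/mL.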

[17] = Fraction unbound in rat liver by equilibrium dialysis method
Rattus norvegicus [18] = assay: Effect on triglyceride accumulation in po dosed Sprague-Dawley rat high fat dietary model assessed as reduction in triglyceride level after 42 days by XPT clinical analyzer; type: functional, organism-based; conditions: time 42.0 day
Method in brief: (§6)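 High-fat-diet-fed Sprague-Dawley rats dosed orally for 42 days, with chow-fed and vehicle controls, n = 10 per group. Read-out is hepatic triglyceride, reported as mean ± SEM.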

Rattus norvegicus [19] = assay: Effect on triglyceride accumulation in Sprague-Dawley rat high fat dietary model at 10 mg/kg, po assessed as reduction in triglyceride level after 42 days by XPT clinical analyzer; type: functional, organism-based; conditions: time 42.0 day; method in brief: as §6
Rattus norvegicus [20] = assay: Inhibition of DNL in po dosed Sprague-Dawley rat assessed as reduction in DNL level in liver pretreated with one hr followed by [14C]-acetate treatment and measured after 1 hr; type: functional, organism-based
Method in brief: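 Sprague-Dawley rats given single oral doses of 0.03–300 mg/kg in 0.5% methyl cellulose vehicle, n = 16 per dose. Read-out is incorporation of 14C-acetate into lipids in liver, bone marrow and lung, measured at 2 h post-dose relative to vehicle. Data are mean ± SEM. EC50 is reported with a 95% confidence interval.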

Homo sapiens = species: Homo sapiens; assay: Inhibition of ACC (unknown origin) at 100 uM

Sequence of Acetyl-CoA carboxylase 2 (O00763 whole entry): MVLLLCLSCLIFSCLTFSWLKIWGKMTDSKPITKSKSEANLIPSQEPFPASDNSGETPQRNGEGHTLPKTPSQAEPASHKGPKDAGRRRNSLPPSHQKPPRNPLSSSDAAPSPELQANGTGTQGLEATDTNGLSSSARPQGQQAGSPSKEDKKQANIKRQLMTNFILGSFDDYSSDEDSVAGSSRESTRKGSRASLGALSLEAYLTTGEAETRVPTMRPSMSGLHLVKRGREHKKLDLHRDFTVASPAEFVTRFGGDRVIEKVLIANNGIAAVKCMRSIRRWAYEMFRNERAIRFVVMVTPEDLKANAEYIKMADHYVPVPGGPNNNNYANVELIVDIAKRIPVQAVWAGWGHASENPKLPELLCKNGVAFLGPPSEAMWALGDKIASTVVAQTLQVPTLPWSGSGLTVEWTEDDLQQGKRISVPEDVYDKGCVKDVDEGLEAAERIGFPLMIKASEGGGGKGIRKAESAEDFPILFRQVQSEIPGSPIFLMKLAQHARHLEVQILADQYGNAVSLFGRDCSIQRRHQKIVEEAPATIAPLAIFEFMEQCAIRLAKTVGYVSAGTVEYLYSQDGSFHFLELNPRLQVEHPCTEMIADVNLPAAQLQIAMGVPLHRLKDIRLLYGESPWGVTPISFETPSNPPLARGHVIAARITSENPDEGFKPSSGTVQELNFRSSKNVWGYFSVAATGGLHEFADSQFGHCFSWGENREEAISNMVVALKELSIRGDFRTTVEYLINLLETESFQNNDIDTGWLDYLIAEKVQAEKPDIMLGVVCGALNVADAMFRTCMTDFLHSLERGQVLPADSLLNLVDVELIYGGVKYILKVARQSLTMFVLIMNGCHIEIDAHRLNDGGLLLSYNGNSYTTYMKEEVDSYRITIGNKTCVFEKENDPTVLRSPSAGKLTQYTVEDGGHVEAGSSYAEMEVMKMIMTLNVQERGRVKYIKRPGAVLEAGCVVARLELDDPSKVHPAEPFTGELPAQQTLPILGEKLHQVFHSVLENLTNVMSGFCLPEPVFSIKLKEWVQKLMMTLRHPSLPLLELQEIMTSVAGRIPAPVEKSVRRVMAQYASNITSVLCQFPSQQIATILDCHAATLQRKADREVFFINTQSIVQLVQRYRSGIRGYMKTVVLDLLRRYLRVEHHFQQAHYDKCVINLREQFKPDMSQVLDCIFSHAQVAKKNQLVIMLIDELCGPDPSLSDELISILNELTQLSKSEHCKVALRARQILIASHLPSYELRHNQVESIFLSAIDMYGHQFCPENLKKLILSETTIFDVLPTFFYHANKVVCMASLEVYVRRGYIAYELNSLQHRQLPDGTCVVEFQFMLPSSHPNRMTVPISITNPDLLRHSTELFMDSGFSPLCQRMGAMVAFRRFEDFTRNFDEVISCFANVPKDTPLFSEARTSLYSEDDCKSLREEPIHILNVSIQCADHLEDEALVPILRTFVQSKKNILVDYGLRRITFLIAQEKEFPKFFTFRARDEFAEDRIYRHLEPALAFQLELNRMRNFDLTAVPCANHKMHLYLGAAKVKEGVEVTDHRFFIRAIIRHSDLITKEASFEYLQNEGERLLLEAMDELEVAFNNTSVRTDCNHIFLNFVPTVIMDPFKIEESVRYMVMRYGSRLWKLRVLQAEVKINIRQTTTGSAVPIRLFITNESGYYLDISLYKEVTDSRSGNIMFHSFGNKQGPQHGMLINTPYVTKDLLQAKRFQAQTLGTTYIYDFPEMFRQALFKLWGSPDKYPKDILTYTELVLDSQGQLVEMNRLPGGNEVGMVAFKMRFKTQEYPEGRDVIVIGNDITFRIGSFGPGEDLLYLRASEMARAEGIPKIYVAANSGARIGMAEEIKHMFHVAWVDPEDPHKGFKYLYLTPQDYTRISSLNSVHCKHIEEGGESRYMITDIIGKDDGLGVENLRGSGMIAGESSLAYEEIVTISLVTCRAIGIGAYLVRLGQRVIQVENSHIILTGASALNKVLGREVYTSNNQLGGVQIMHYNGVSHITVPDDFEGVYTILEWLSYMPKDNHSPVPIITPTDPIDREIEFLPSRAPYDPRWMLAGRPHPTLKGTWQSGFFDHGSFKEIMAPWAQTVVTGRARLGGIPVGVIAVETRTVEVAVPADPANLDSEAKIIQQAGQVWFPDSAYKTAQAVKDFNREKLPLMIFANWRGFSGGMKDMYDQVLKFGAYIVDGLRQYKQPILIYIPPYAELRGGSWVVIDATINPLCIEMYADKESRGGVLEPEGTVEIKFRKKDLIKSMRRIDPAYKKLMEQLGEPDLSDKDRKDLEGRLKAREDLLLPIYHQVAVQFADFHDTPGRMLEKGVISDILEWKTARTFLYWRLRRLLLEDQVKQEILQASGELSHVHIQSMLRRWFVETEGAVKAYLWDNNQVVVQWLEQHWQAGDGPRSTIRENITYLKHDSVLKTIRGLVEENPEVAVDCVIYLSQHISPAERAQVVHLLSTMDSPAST

## CC(C)n1ncc2c1C(=O)CC1(CCN(C(=O)c3cc(-c4ccc(C(=O)O)cc4)nc(N(C)C)c3)CC1)C2.Cl
[1]
  Kp uu at 6 h: 79
[2]
  Kp at 6 h: 173
[3]
  concentration at 6 h: 57.4 ng/mL
[4]
  concentration at 6 h: 9920 ng/mL

## Cc1nc2cc(C(=O)N3CCC4(CC3)CC(=O)c3c(c(C(=O)O)nn3C(C)C)C4)ccc2[nH]1
Acetyl-CoA carboxylase 1
  IC50: 12000 nM
Acetyl-CoA carboxylase 2
  IC50: 1200 nM
[5]
  Papp at 0.5 h, 2 µM: 0.5 ×10⁻⁶ cm/s

## CC(C)n1ncc2c1C(=O)CC1(CCN(C(=O)c3cc(-c4ccc(C(=O)O)cc4)nc(N(C)C)c3)CC1)C2
Acetyl-CoA carboxylase 1
  IC50: 7.7 nM
Acetyl-CoA carboxylase 2
  IC50: 5.6 nM
[5]
  Papp at 0.5 h, 2 µM: 13 ×10⁻⁶ cm/s
Rattus norvegicus [6]
  fraction unbound: 0.057
[7]
  hepatocyte CLint: < 3 µL/min/1e6 cells
[8]
  Vd: 5.2 L/kg
[9]
  logD at 1 h: 1.4
[10]
  solubility thermodynamic at 24 h: 13 µM (≈ 6.7 µg/mL)
OATP1B3
  uptake ratio at up to 3 µM: 1.4
[11]
  solubility thermodynamic at 24 h: 2 µM (≈ 1.03 µg/mL)
[12]
  half-life: 7.5 h
[13]
  clearance: 31.3 mL/min/kg
OATP1B1
  uptake ratio at up to 3 µM: 2.1
[14]
  Cmax: < 1 ng/mL
[15]
  solubility thermodynamic at 24 h: 3 µM (≈ 1.55 µg/mL)
[16]
  AUC(0-t): 519 ng·h/mL
[17]
  fraction unbound: 0.026

## CC(C)(C)n1cc2c(n1)C(=O)CC1(CCN(C(=O)c3ccc4[nH]nc(C(=O)O)c4c3)CC1)O2
Acetyl-CoA carboxylase 1
  IC50: 130 nM
Acetyl-CoA carboxylase 2
  IC50: 33 nM
[5]
  Papp at 0.5 h, 2 µM: < 0.4 ×10⁻⁶ cm/s

## CN(C)c1cc(C(=O)N2CCC3(CC2)CC(=O)c2nn(C(C)(C)C)cc2O3)cc(-c2ccc(C(=O)O)cc2)n1
Acetyl-CoA carboxylase 1
  IC50: 17 nM
Acetyl-CoA carboxylase 2
  IC50: 9.4 nM
[5]
  Papp at 0.5 h, 2 µM: 0.5 ×10⁻⁶ cm/s
[7]
  hepatocyte CLint: 7.5 µL/min/1e6 cells
[9]
  logD at 1 h: 0.8

## CC(C)(C)n1cc2c(n1)C(=O)CC1(CCN(C(=O)c3cccc(-c4ccc(C(=O)O)cc4)c3)CC1)O2
Acetyl-CoA carboxylase 1
  IC50: 440 nM
Acetyl-CoA carboxylase 2
  IC50: 92 nM
[5]
  Papp at 0.5 h, 2 µM: 2.5 ×10⁻⁶ cm/s

## CC(C)(C)n1cc2c(n1)C(=O)CC1(CCN(C(=O)c3cccc(-c4cccc(C(=O)O)c4)c3)CC1)O2
Acetyl-CoA carboxylase 1
  IC50: 1500 nM
Acetyl-CoA carboxylase 2
  IC50: 200 nM
[5]
  Papp at 0.5 h, 2 µM: 1.3 ×10⁻⁶ cm/s

## CC(C)(C)n1cc2c(n1)C(=O)CC1(CCN(C(=O)c3ccnc(-c4ccc(C(=O)O)cc4)c3)CC1)O2
Acetyl-CoA carboxylase 1
  IC50: 1100 nM
Acetyl-CoA carboxylase 2
  IC50: 190 nM
[9]
  logD at 1 h: -0.4

## COc1cc(C(=O)N2CCC3(CC2)CC(=O)c2c(cnn2C(C)C)C3)cc(-c2ccc(C(=O)O)cc2)n1
Rattus norvegicus [18]
  Activity: Dose-dependent effect
Rattus norvegicus [19]
  Activity: Active
Rattus norvegicus [20]
  inhibition: Dose-dependent effect
Homo sapiens
  inhibition: inactive
